Scp-1 inhibitor: Scp-1 phosphatase inhibitors, primary screen, biochemical, colorimetric, uHTS | AID 493091, 2011 | inhibition, % at 20 µM | hit rate 0.88% among 340,000 | Recombinant Scp1, phosphopeptide, malachite green phosphate absorbance;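 active = inhibition above about 50% at 20 µM, limit read from the data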
Target sequence (Q9GZU7 76-261 limits assumed): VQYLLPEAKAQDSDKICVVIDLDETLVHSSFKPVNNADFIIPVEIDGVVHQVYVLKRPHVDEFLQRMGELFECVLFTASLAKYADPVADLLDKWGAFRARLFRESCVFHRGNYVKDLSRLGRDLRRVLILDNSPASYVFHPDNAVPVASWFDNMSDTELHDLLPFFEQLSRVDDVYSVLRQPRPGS
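Test system – truncated SCP-1 phosphatase (76-261aa) · Reagent – Phosphorylated 17-residue peptide substrate · Incubation – 45 min room-temperature reaction, 5 min colour, 30 min stabiliser · Detection – colorimetric phosphate reagent with accelerator and stabiliser, absorbance at 630 nm · Measure – % inhibition at 20 µM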
STEP block: STEP phosphatase inhibitors, primary screen, biochemical, fluorescence intensity, uHTS. AID 588621, 2011. recombinant STEP, OMFP fluorogenic substrate. hit rate 0.25% among 360,000. inhibition, % at 20 µM;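 active = inhibition at 20 µM, scaled per plate between control wells, above about 37%, limit read from the data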
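Material: STEP (striatal-enriched tyrosine phosphatase) enzyme, cell-free | Medium: 50 mM Bis-Tris pH 6.0 with 2.5 mM DTT and 0.005% Tween 20 | Read-out: Percent inhibition scaled to no-enzyme and uninhibited-enzyme controls, plate-pattern corrected | Signal: Fluorescence read at 480 nm ex / 540 nm em | Times: 20 min reaction, room temperature, in the dark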
LMPTP block: LMPTP phosphatase inhibitors, primary screen, biochemical, fluorescence intensity, uHTS. inhibition, % at 20 µM. hit rate 0.22% among 360,000. AID 651560, 2012. recombinant LMPTP-A, OMFP fluorogenic substrate;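 active = compounds that cut the enzyme signal by at least half of the control window in the single-dose screen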
Target sequence (P24666 whole entry, looked up): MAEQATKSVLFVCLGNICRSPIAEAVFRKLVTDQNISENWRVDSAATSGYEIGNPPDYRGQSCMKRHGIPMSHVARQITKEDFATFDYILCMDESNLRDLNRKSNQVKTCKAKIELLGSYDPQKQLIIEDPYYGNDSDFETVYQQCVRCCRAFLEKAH
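material = LMPTP-A | quantity = 0.625 nM enzyme | reagent = OMFP substrate, 400 µM final | buffer or medium = Bis-Tris pH 6.0, DTT, detergent | detection = endpoint fluorescence intensity from OMFP dephosphorylation | dosing = single 20 µM dose | read-out basis = % inhibition relative to no-enzyme and uninhibited control wells | control set = no-enzyme and uninhibited controls | timing = 50 min at room temperature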
DNMT1 block: human DNMT1 methyltransferase inhibitors, primary screen, biochemical, molecular beacon, fluorescence, HinP1I cleavage, uHTS. inhibition (reported as % activation of signal), % at 10 µM. hit rate 0.83% among 360,000; in the data active = inhibition above about 50%
SUMO1-SIM PPI: modulators of SUMO1 protein-protein interactions, primary screen, biochemical, uHTS | SUMO1 binding to a labelled peptide, TR-FRET, 1 h | inhibition, % at 20 µM | hit rate 0.33% among 360,000 | AID 602429, 2012; in the data active = inhibition above about 37%
CASP6 VEID inh: human caspase-6 inhibitors, primary screen, biochemical, VEID-R110 fluorescence, single point, set 2; AID 686996, 2013; inhibition, % at 12.5 µM; purified caspase-6, Z-VEID-R110 cleavage fluorescence; P55212; hit rate 0.53% among 350,000;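 active = mean inhibition across replicates at least about 35%, with every replicate also reaching that limit, limit read from the data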
Target sequence (P55212 24-179 limits assumed): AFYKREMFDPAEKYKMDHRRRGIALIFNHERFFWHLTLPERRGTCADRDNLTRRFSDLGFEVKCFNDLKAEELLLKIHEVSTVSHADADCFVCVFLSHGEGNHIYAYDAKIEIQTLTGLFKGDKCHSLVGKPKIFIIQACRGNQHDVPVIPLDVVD
Target sequence (P55212 194-293 limits assumed): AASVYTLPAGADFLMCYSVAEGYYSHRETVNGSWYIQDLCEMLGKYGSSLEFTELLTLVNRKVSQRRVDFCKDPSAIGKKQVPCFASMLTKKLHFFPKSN
Each line names hits and unclear results; the compound was inactive in the other large screens. This is a sample that favours compounds with a hit; in the whole collection about 1.7% have one here.

CC(C)CC(NC(=O)C1CCCCC1)C(=O)NC(C)c1ccccc1 (stereo unspecified)	none
N=C1/C(=C\c2ccc(-c3ccc(C(=O)O)cc3)o2)C(=O)N=C2SC=C(c3ccccc3)N12	Scp-1 inhibitor 81.1, STEP block 60.6, LMPTP block 65.4, SUMO1-SIM PPI 109.9
Cc1ccc(NC(=O)CN2C(=O)S/C(=C\c3ccccn3)C2=O)cc1C	none
O=c1[nH]c(-[n+]2ccccc2)c(/C=N/NC([S-])=Nc2ccccc2)s1	none
COc1ccc(CNC2CCN(Cc3ccccc3)CC2)cc1	none
O=c1ccc2c(-c3ccccc3)c3ccc(O)cc3oc-2c1	DNMT1 block active
CCCc1nc2oc3c(NCCN(C)C)ncnc3c2c2c1CCCC2	none (no result: CASP6 VEID inh)
Cc1nc2ccccc2c(=O)n1/N=C/c1ccc(O)c(O)c1O	LMPTP block 83.7, DNMT1 block 77.9, SUMO1-SIM PPI 69.7
Cc1ccc(C)c(N2CCN(C(=O)Cn3c(=O)oc4cc(S(=O)(=O)N5CCCC5)ccc43)CC2)c1	none
COc1ccc(S(=O)(=O)N[C@H]2CC[C@H](CC(=O)N3CCC(Cc4ccccc4)CC3)O[C@H]2CO)cc1	none (no result: Scp-1 inhibitor, STEP block, LMPTP block, DNMT1 block, SUMO1-SIM PPI)
COC(=O)c1ccccc1NC(=O)NCCc1ccccc1OC	none
CN(C)/C=C1\C(=O)Nc2ccccc21	none (no result: CASP6 VEID inh)
COc1ccc(-c2csc(NC(=S)NC(=O)c3cccs3)n2)cc1OC	SUMO1-SIM PPI 44
C[C@@H]1CN([C@@H](C)CO)S(=O)(=O)c2ccc(C3=CCCC3)cc2O[C@@H]1CN(C)C(=O)c1ccc(F)cc1	none (no result: Scp-1 inhibitor, STEP block, LMPTP block, DNMT1 block, SUMO1-SIM PPI)
O=C(CNc1ccc2c(c1)OCO2)N/N=C\c1ccccc1Cl	SUMO1-SIM PPI 51
Cc1ccc(NCCN(C)C)c2c(=O)c3cc(O)ccc3sc12	DNMT1 block 57.3
CCc1ccc2cccc3c2c1N=CN3C	CASP6 VEID inh 60.8
Cc1ccc(-c2cc(C#N)c(=O)n(Cc3c(Cl)cccc3Cl)c2)cc1	SUMO1-SIM PPI 41.5 (no result: CASP6 VEID inh)
Cc1nn(Cc2ccc(C(=O)Nc3ccccc3F)cc2)c(C)c1Cl	none
O=C(N/N=C/c1ccc(-c2ccc(S(=O)(=O)Nc3ncccn3)cc2)o1)c1cc2ccccc2cc1O	DNMT1 block 86, SUMO1-SIM PPI 39 (no result: CASP6 VEID inh)
O=C1c2ccccc2C(=O)c2c1cccc2N1CCCC1	none
O=C(Nc1ccccc1)C1=C(c2ccccc2)S(=O)(=O)CCS1(=O)=O	none
O=C1Nc2ccc(C(=O)O)c(O)c2C1=O	CASP6 VEID inh 39.5
OCc1ccccc1-c1nc(NCc2ccccc2)nc2ccsc12	CASP6 VEID inh 41.9 (no result: Scp-1 inhibitor)
CCC1(C)Cc2c(sc(NC(=S)NC(=O)c3ccccc3)c2C#N)CO1 (stereo unspecified)	LMPTP block 52
CC1CCCCN1C(=O)CSc1nnc2ccccn12 (stereo unspecified)	none
COc1cc(OC)cc(N(C(=O)CNC(=O)c2cccs2)C(C(=O)NCC2CCCO2)c2ccccc2)c1 (stereo unspecified)	none
CCOC(=O)c1sc(C)c2c(=O)n(Cc3ccc(Cl)cc3)cnc12	CASP6 VEID inh 49.9
Cc1ccc(S(=O)(=O)Cc2ccc(C(=O)N3CCCCCC3)o2)cc1	none
O=C(NCC(c1ccco1)N1CCc2ccccc21)c1ccc([N+](=O)[O-])cc1 (stereo unspecified)	CASP6 VEID inh 72
O=C(CSc1nc2ccsc2c(=O)n1CC1CCC(C(=O)O)CC1)c1ccc(Cl)cc1 (stereo unspecified)	CASP6 VEID inh 43
CN(CC(=O)Nc1ccccc1Cl)C(=O)c1cccc(-n2cccc2)c1	none
CC(=O)c1cccc(-c2ccc3c(=O)[nH]c(Nc4ccccc4)cc3c2)c1	DNMT1 block 105, CASP6 VEID inh 95
CCCC(=O)n1nc(-c2cccnc2)nc1NCc1ccc(OC)cc1	CASP6 VEID inh 39
Cc1noc(C)c1NC(=O)Nc1cccc2c1O[C@H](CN(C)S(=O)(=O)c1ccc(Cl)cc1)[C@@H](C)CN([C@@H](C)CO)C2=O	none (no result: Scp-1 inhibitor, STEP block, LMPTP block, DNMT1 block, SUMO1-SIM PPI)
COc1ccc2[nH]c3nc(SCC(=O)NNC(=O)c4ccc(OC)c(OC)c4)nnc3c2c1	none (no result: CASP6 VEID inh)
O=[N+]([O-])c1ccccc1N/N=C\c1ccccc1Cl	none (no result: CASP6 VEID inh)
CCC(=O)C1CCCN(C(=O)c2ccc(OC)c(OC3CCN(C(C)=O)CC3)c2)C1 (stereo unspecified)	SUMO1-SIM PPI 43
Nc1ccc(-c2c3ccc(=O)cc-3oc3cc(O)ccc23)cc1C(=O)O	DNMT1 block active
COc1cc2c(cc1OC)CN(C(=O)CCNS(=O)(=O)c1ccc(Br)cc1)CC2	none
CC(C)C(C(=O)O)N1C(=O)/C(=C/C=C/c2ccco2)SC1=S (stereo unspecified)	Scp-1 inhibitor 96.8, STEP block 92.2, LMPTP block 77.6, DNMT1 block 84.5, SUMO1-SIM PPI 108.2 (no result: CASP6 VEID inh)
Cc1cc(C)cc(N(CC(=O)NC(C)C)C(=O)CCC(=O)Nc2ccccn2)c1	CASP6 VEID inh 44.9
N#Cc1c(-c2ccccc2)nc(-c2ccccc2)[nH]c1=O	none (no result: CASP6 VEID inh)
COC(=O)Cc1c(O)ccn(Cc2ccc(F)cc2)c1=O	none (no result: CASP6 VEID inh)
Cc1ccc(-c2cc(C(=O)N3CCOCC3)c3ccccc3n2)o1	none
COCCOC(=O)c1[nH]c2c(c1C)C(=O)CC(c1ccccc1)C2 (stereo unspecified)	none (no result: CASP6 VEID inh)
COc1ccc(S(=O)(=O)N2CCCCC2)cc1NC(=O)c1c(F)cccc1Cl	none
Cc1cc[n+](-c2[nH]c(=O)sc2/C=N/NC([S-])=Nc2ccccc2)cc1	CASP6 VEID inh 41.0
COc1ccc(NC(=O)/C(C#N)=C/c2ccc3c(c2)n(C)c(=O)n3C)cc1	none (no result: CASP6 VEID inh)
O=C(NN1C(=O)CSC1=S)C(=O)NN1C(=O)CSC1=S	Scp-1 inhibitor 55, DNMT1 block 58, SUMO1-SIM PPI 40, CASP6 VEID inh 51
c1ccc2[nH]c3cc4ncnc4cc3nc2c1	CASP6 VEID inh 68.5
O=C(O)C1Nc2c(O)cccc2C2C=CCC12 (stereo unspecified)	Scp-1 inhibitor 71, LMPTP block 74, DNMT1 block 103, CASP6 VEID inh 92
CC(=O)c1cccc(NC(=O)CN(c2ccc(F)cc2)S(C)(=O)=O)c1	none
CCCCNc1c2c3c(cccc3n(C)c1=O)C(=O)c1ccccc1-2	DNMT1 block 192 (no result: CASP6 VEID inh)
COCCOC(=O)C1=C(C)Nc2cc(=O)[nH]c(=O)n2C1c1cccc([N+](=O)[O-])c1 (stereo unspecified)	none (no result: CASP6 VEID inh)
CC(C)[C@@H]1C=C(C(=O)O)O[C@H](OCc2ccc(CO)cc2)C1	none (no result: Scp-1 inhibitor, STEP block, LMPTP block, DNMT1 block, SUMO1-SIM PPI)
O=[N+]([O-])c1nn(-c2cccc(Cl)c2)n(O)c1=NCc1cccnc1	SUMO1-SIM PPI 43
O=C1NC(=Nc2ccc(O)cc2)S/C1=C/c1ccco1	CASP6 VEID inh 39.3
Cc1ccc(N2C(=O)Cc3ccccc3C2=O)cc1	CASP6 VEID inh 50
O=C(Nc1nc2ccsc2c(=O)s1)c1ccco1	Scp-1 inhibitor 54, SUMO1-SIM PPI 39, CASP6 VEID inh 37
O=C(Cc1ccc(NC(=O)C2CCCN(C(=O)C3CCCC3)C2)cc1)Nc1cccc(C(=O)N2CCCC2)c1 (stereo unspecified)	none

Screens: PubChem BioAssay, several laboratories
